{"data": "Assay results gathered from unrelated publications", "Palmitoyl-protein thioesterase 1": "Palmitoyl-protein thioesterase 1 (Homo sapiens, UniProt P50897)", "Transmembrane protease serine 6": "Transmembrane protease serine 6 (Homo sapiens, UniProt Q8IU80)", "note": "Compare with care: the assays were run in different laboratories."}
{"SMILES": "CCCCC/C=C\\C/C=C\\CCCCCCCC(=O)O", "target": "Palmitoyl-protein thioesterase 1", "test": "enzyme activity, inhibitor", "setting": "156 µM", "quantity": "inhibition", "result": "40.4%"}
{"SMILES": "CNc1ncc2c(/C=C/C(=O)N3CCC(OC)CC3)nn(Cc3cccc(C(F)(F)F)c3)c2n1", "target": "Non-receptor tyrosine-protein kinase TYK2 (TYK2, Homo sapiens, UniProt P29597)", "test": "enzyme activity, inhibitor, radiometric", "setting": "1 µM", "quantity": "remaining activity", "result": "91%"}
{"SMILES": "COc1cc(-c2cncc3c2CN(C)Cc2cc(N4CCNCC4)ccc2-3)cc(OC)c1OC", "target": "Epidermal growth factor receptor (EGFR, Homo sapiens, UniProt P00533)", "test": "enzyme activity, inhibitor", "setting": "1 µM", "quantity": "remaining activity", "result": "93%"}
{"SMILES": "CC(C)[C@@H](CC(=O)N[C@@H](CCCNC(=N)N)C(=O)c1nc2ccccc2s1)NC(=O)[C@H](Cc1cscn1)NC(=O)CCc1ccccc1", "target": "Transmembrane protease serine 6", "test": "enzyme activity, inhibitor", "setting": "0.1 µM", "quantity": "remaining activity", "result": "100%"}
{"SMILES": "C=CC(=O)N1CCC(COCC(=O)N2CCN(c3nc(-c4cnc(N)nc4C(F)F)nc(N4CCOC[C@@H]4C)n3)CC2)CC1", "target": "Serine/threonine-protein kinase PRP4 homolog (PRPF4B, Homo sapiens, UniProt Q13523)", "test": "binding, competition with immobilised ligand", "setting": "1 µM", "quantity": "remaining binding", "result": "84%"}
{"SMILES": "N=C(N)NCCC[C@H](NC(=O)[C@H](CC1CC1)NC(=O)[C@H](Cc1cscn1)NC(=O)CCc1ccccc1)C(=O)c1nc2ccccc2s1", "target": "Transmembrane protease serine 6", "test": "enzyme activity, inhibitor", "setting": "0.1 µM", "quantity": "remaining activity", "result": "77%"}
{"SMILES": "Cc1cc([C@@H](C)Nc2ccccc2C(=O)O)c2nc(N3CCC(F)(F)CC3)c(C#N)c(=O)n2c1", "target": "Epidermal growth factor receptor (EGFR, Homo sapiens, UniProt P00533, L858R)", "test": "binding, competition with immobilised ligand", "setting": "1 µM", "quantity": "remaining binding", "result": "100%"}
{"SMILES": "COc1c(O)cc2c(c1O)[C@@H]1O[C@H](CO)[C@@H](O)[C@H](O)[C@H]1OC2=O", "target": "Palmitoyl-protein thioesterase 1", "test": "enzyme activity, inhibitor", "setting": "125 µM", "quantity": "inhibition", "result": "7.04%"}
{"SMILES": "N=C(N)NCCC[C@H](NC(=O)[C@H](Cc1ccc(OCc2ccccc2)cc1)NC(=O)[C@H](Cc1cscn1)NC(=O)CCc1ccccc1)C(=O)c1nc2ccccc2s1", "target": "Transmembrane protease serine 6", "test": "enzyme activity, inhibitor", "setting": "0.1 µM", "quantity": "remaining activity", "result": "8%"}
